Assay outcomes (PubChem)
VIM-2 inh: inhibitors of Pseudomonas aeruginosa VIM-2 metallo-beta-lactamase. purified VIM-2, nitrocefin hydrolysis, epi-absorbance fluorescence. inhibition, % at 5.6 µM. 0.89% of 290,000 active;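 active = inhibition above the mean of all tested compounds plus 3 SD, cutoff set per screening run, cut at about 7.5% in these data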;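 note: red hydrolysis product quenches plate fluorescence so inhibitors raise well fluorescence; 0% = enzyme with DMSO and 100% = DMSO without enzyme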
CRFR2-BP ag: agonists of human CRF-binding protein/CRF-R2 receptor complex; 0.46% of 350,000 active; AID 588473; HEK293 CRF-R2/CRF-BP, calcium dye fluorescence (FLIPR); percent of saturating CRF peptide response; activation, % at 13.2 µM;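 active = activation of at least 50%, plus an integration ratio under a set limit after plate pattern correction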;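 note: plate controls were neutral control wells without compound for no effect and CRF at EC100 for full effect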
TRPML3 ag: activates the human TRPML3 channel; Q8TDD5; HEK293 TRPML3-YFP, Fluo-8 calcium fluorescence; 100% = the carbachol control signal; activation, % at 3 µM; 0.29% of 220,000 active; AID 1448;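 active = activation above its plate's cutoff, the mean activation of the plate's test wells plus 3 SD, cut at about 12% in these data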;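 note: 0% = DMSO only wells and 100% = carbachol wells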
Target sequence (Q8TDD5 whole entry, looked up): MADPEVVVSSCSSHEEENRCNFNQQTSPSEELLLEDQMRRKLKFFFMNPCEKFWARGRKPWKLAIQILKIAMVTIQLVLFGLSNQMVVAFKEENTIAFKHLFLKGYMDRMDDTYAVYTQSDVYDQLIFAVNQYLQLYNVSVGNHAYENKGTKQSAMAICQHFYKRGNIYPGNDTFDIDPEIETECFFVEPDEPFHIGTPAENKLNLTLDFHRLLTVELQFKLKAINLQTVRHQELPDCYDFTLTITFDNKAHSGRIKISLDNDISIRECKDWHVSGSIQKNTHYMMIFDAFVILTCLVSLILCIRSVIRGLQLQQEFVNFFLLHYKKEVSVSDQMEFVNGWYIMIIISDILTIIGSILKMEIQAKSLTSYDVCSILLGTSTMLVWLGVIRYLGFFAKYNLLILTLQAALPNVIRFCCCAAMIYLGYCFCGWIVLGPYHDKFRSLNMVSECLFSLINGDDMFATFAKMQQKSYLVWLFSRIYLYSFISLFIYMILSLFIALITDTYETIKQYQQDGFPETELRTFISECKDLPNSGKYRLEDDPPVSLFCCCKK
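Test system – HEK293 line with stable expression of human TRPML3-YFP channel · Control set – carbachol 87 µM final as high control (100%), DMSO as low control (0%) · Signal – Fluo-8 calcium dye fluorescence, ex 470-495, em 515-575 nm · Incubation – 1-h 37 °C dye load, 5-s basal, 120-s post-compound reads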
CRFR2-BP antag: CRF-BP/CRF-R2 complex antagonism; HEK293 CRF-R2/CRF-BP, CRF-induced calcium fluorescence; inhibition, % at 11.8 µM; 0.59% of 350,000 active; AID 588475;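 active = inhibition of the ligand-induced calcium signal above about 50% at the single tested concentration, limit read from the data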
zfTRPN1 agonist: activates the zebrafish TRPN1 channel | AID 1424 | HEK293 zebrafish TRPN1-YFP, Fluo-8 calcium fluorescence; 100% = response to 87 µM carbachol | 0.18% of 220,000 active | activation, % at 3 µM;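 active = activation above its plate's cutoff, the mean activation of test wells on that plate plus 3 SD, cut at about 19% in these data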;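 note: 0% = DMSO alone and 100% = 87 µM carbachol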
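Material: zebrafish TRPN1-YFP in HEK293 cells; Doses: single test compound dose, 3 µM nominal, 0.3% DMSO; Timing: dye loading 1 h at 37 °C, then 30 min room temperature; Technique: intracellular calcium fluorescence with Fluo-8; Benchmarks: high carbachol 87 µM, low DMSO alone.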
IMP-1 inh-1: blocks Pseudomonas aeruginosa IMP-1 metallo-beta-lactamase; purified IMP-1, nitrocefin hydrolysis, epi-absorbance fluorescence; 0.45% of 290,000 active; inhibition, % at 5.6 µM;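 active = inhibition above the mean plus 3 SD of all compounds in the same screening run, cut at about 4.5% in these data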;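 note: 0% = IMP-1 with DMSO and 100% = DMSO wells lacking enzyme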
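System: purified IMP-1 / Input: IMP-1 dispensed at 0.2 nM / Medium: 50 mM HEPES pH 7.1, 50 µM ZnSO4, 0.05% Brij 35 / Timing: 15 min enzyme–compound preincubation, then 25 min nitrocefin reaction, 25 °C / Technique: plate fluorescence quenching by hydrolysis product, ex 480/em 530 nm / Repeats: singlicate testing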
IMP-1 inh-2: blocks IMP-1 metallo-beta-lactamase in VIM-2 selectivity screen | shares compounds with VIM-2 inh | purified IMP-1, nitrocefin hydrolysis, epi-absorbance fluorescence | AID 1856 | 1,300 tested, under 10 active | inhibition, % at 5.6 µM; call rule not given here;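 note: 0% = enzyme with vehicle and 100% = vehicle without enzyme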
VIM-2 FRET ctr: VIM-2 FRET inhibition, artifact counter-screen; purified VIM-2, CCF2 FRET substrate hydrolysis; 23% of 1,300 active; inhibition, % at 5.6 µM; shares compounds with VIM-2 inh;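 active = inhibition above the mean of all tested compounds plus 3 SD, cut at about 19% in these data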;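 note: 0% = VIM-2 plus DMSO and 100% = no enzyme wells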
TEM-1 counter: TEM-1 inhibition, counter-screen for VIM-2 inhibitors; inhibition, % at 5.6 µM; Purified TEM-1, nitrocefin hydrolysis, epi-absorbance fluorescence; shares compounds with VIM-2 inh; AID 1866; 3% of 1,300 active;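 active = inhibition above that campaign's mean inhibition plus 3 SD, cut at about 0.46% in these data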;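 note: 0% = TEM-1 with DMSO and 100% = TEM-1 with 100 µM potassium clavulanate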
VIM-2 inh conf: confirmation of P. aeruginosa VIM-2 metallo-beta-lactamase inhibitors; shares compounds with VIM-2 inh; purified VIM-2, nitrocefin hydrolysis, epi-absorbance; 96% of 1,300 active; AID 2187; inhibition, % at 5.6 µM;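 active = inhibition of the VIM-2 beta-lactamase enzyme above about 11% from the earlier first-round screen, limit read from the data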;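 note: 0% = VIM-2 with DMSO and 100% = buffer wells without enzyme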
An asterisk follows results filed as active. Sampled rows, rich in hits. Any-hit rate of the full collection: about 2.1%.

How did Cc1c(CC(=O)O)c(=O)oc2cc3occ(-c4ccccc4)c3cc12 do in these assays?
VIM-2 inh: -5; CRFR2-BP ag: -8; CRFR2-BP antag: -4; IMP-1 inh-1: 0

Results for COc1ccc2cc(C)c3nnc(SCC(=O)Nc4cc(OC)c(OC)cc4C(=O)O)n3c2c1 ?
VIM-2 inh: 0; CRFR2-BP ag: -3; TRPML3 ag: 1; CRFR2-BP antag: 0; zfTRPN1 agonist: 1; IMP-1 inh-1: -1

How did O=C(COc1ccc2c3c(c(=O)oc2c1)CCCC3)NCCCn1ccnc1 do in these assays?
VIM-2 inh: 30*; CRFR2-BP ag: 1; CRFR2-BP antag: -15; IMP-1 inh-1: -1; IMP-1 inh-2: -1; VIM-2 FRET ctr: -5; TEM-1 counter: 1.4*; VIM-2 inh conf: 41*

What do the screens show for `CC(=O)Nc1ccc(Oc2nc(C(F)(F)F)nc3ccccc23)cc1`?
VIM-2 inh: 21*; CRFR2-BP ag: 0; CRFR2-BP antag: 5; IMP-1 inh-1: -2; IMP-1 inh-2: -3; VIM-2 FRET ctr: 0; TEM-1 counter: -5; VIM-2 inh conf: 30*

Results for CC1CN(Cc2c(O)ccc3c2oc(=O)c2ccccc23)CC(C)O1 (stereo not drawn) ?
VIM-2 inh: 14*; CRFR2-BP ag: -2; TRPML3 ag: 2; CRFR2-BP antag: 0; zfTRPN1 agonist: 7; IMP-1 inh-1: -2; IMP-1 inh-2: -2; VIM-2 FRET ctr: -16; TEM-1 counter: -7; VIM-2 inh conf: 29*

How did CN(C)S(=O)(=O)c1ccc(NC(=O)COc2ncnc3sccc23)cc1 do in these assays?
VIM-2 inh: 22*; CRFR2-BP ag: 3; TRPML3 ag: 1; CRFR2-BP antag: -6; zfTRPN1 agonist: 0; IMP-1 inh-1: -2; IMP-1 inh-2: -2; VIM-2 FRET ctr: -4; TEM-1 counter: -4; VIM-2 inh conf: 3

How did COC(=O)CC1SC(=O)NC1=Nc1ccc(O)cc1 (stereo not drawn) do in these assays?
VIM-2 inh: 0; CRFR2-BP ag: -2; TRPML3 ag: 0; CRFR2-BP antag: -20; zfTRPN1 agonist: 1; IMP-1 inh-1: -3

Results for Cc1c(CC(=O)O)c(=O)oc2c(C)c3occ(-c4ccc(F)cc4)c3cc12 ?
VIM-2 inh: 15*; CRFR2-BP ag: -2; CRFR2-BP antag: 10; IMP-1 inh-1: 2; IMP-1 inh-2: 1; VIM-2 FRET ctr: 5; TEM-1 counter: -12; VIM-2 inh conf: 25*

What do the screens show for `Cc1c(OCC(=O)NCCCN2CCOCC2)ccc2c3c(c(=O)oc12)CCC3`?
VIM-2 inh: 25*; CRFR2-BP ag: 5; CRFR2-BP antag: 2; IMP-1 inh-1: -3; IMP-1 inh-2: -2; VIM-2 FRET ctr: 1; TEM-1 counter: -14; VIM-2 inh conf: 37*

What do the screens show for `O=c1oc(CCCO)cc2ccccc12`?
CRFR2-BP ag: 1; CRFR2-BP antag: -1

Results for CC(Oc1ccc2c3c(c(=O)oc2c1)CCCC3)C(=O)NC1CC(C)(C)NC(C)(C)C1 (stereo not drawn) ?
VIM-2 inh: 15*; CRFR2-BP ag: -1; CRFR2-BP antag: 1; IMP-1 inh-1: -2; IMP-1 inh-2: -3; VIM-2 FRET ctr: 1; TEM-1 counter: -6; VIM-2 inh conf: 20*

Results for Cc1cc(NCCCn2ccnc2)n2ncc(-c3ccccc3)c2n1 ?
VIM-2 inh: 57*; CRFR2-BP ag: -1; TRPML3 ag: -1; CRFR2-BP antag: -5; zfTRPN1 agonist: -1; IMP-1 inh-1: -2; IMP-1 inh-2: -1; VIM-2 FRET ctr: -14; TEM-1 counter: 1.4*; VIM-2 inh conf: 73*

How did O=c1c2ccccc2cnn1Cc1n[nH]c(=S)n1C1CC2CCC1C2 (stereo not drawn) do in these assays?
VIM-2 inh: 15*; CRFR2-BP ag: -1; TRPML3 ag: 0; CRFR2-BP antag: 5; zfTRPN1 agonist: 0; IMP-1 inh-1: -4; IMP-1 inh-2: -3; VIM-2 FRET ctr: 38*; TEM-1 counter: -6; VIM-2 inh conf: 21*

Results for COc1cccc(/C(O)=C/c2nc3ccc(C(=O)NCCc4cccc(C)c4)cc3[nH]c2=O)c1 ?
VIM-2 inh: -3; CRFR2-BP ag: 11; TRPML3 ag: 0; CRFR2-BP antag: -61; zfTRPN1 agonist: 0; IMP-1 inh-1: -3

What do the screens show for `c1csc(Cc2nn3c(-c4n[nH]c5c4CCC5)nnc3s2)c1`?
VIM-2 inh: 13*; CRFR2-BP ag: 1; TRPML3 ag: 0; CRFR2-BP antag: -6; zfTRPN1 agonist: 0; IMP-1 inh-1: 0; IMP-1 inh-2: -2; VIM-2 FRET ctr: 5; TEM-1 counter: -7; VIM-2 inh conf: 22*

Results for COc1ccccc1-c1n[nH]c(=S)n1Cc1ccccc1 ?
VIM-2 inh: 25*; CRFR2-BP ag: -1; CRFR2-BP antag: -2; IMP-1 inh-1: -2; IMP-1 inh-2: -3; VIM-2 FRET ctr: 52*; TEM-1 counter: -9; VIM-2 inh conf: 34*

What do the screens show for `O=C(CN1C(=O)NC2(CCOc3ccccc32)C1=O)NCC(F)(F)F` (stereo not drawn)?
VIM-2 inh: 0; CRFR2-BP ag: -1; CRFR2-BP antag: 11; IMP-1 inh-1: -1

How did COC(=O)c1cc2c(=O)c3ccccc3oc2nc1C do in these assays?
VIM-2 inh: 6; CRFR2-BP ag: 0; CRFR2-BP antag: 11; IMP-1 inh-1: -4

How did CCCCN(CC)C(=O)c1cc2c(=O)n3cccc(C)c3nc2s1 do in these assays?
VIM-2 inh: 12*; CRFR2-BP ag: 0; CRFR2-BP antag: 4; IMP-1 inh-1: -1; IMP-1 inh-2: -2; VIM-2 FRET ctr: -5; TEM-1 counter: -4; VIM-2 inh conf: 19*

How did CCN(CC)CCCNC(=O)c1ccc2c(SCC(=O)O)c3c(nc2c1)CCC3 do in these assays?
VIM-2 inh: 2; TRPML3 ag: 0; zfTRPN1 agonist: 0; IMP-1 inh-1: -4

How did O=C(O)Cn1c2c(c3ccccc31)CSc1ccc(Cl)cc1-2 do in these assays?
VIM-2 inh: 15*; CRFR2-BP ag: 0; CRFR2-BP antag: -1; IMP-1 inh-1: 2; IMP-1 inh-2: 0; VIM-2 FRET ctr: 12; TEM-1 counter: -4; VIM-2 inh conf: 20*

How did O=C(c1nc2ccc(Cl)cn2c1CNCCc1cnccn1)N1CCCCCCC1 do in these assays?
VIM-2 inh: -4; CRFR2-BP ag: -1; CRFR2-BP antag: -2; IMP-1 inh-1: -3
